Measured values as given in paper PMC7745057 (Translational Oncology, 2020).

Assays:
[1] = tested on: PC-9 (Del19); conditions: read-out: potency against Del19 (measure not given); ref [20]; cited from earlier work
[2] = tested on: LOVO (wild-type EGFR); conditions: read-out: potency in wild-type EGFR cell line (measure not given); ref [20]; cited from earlier work
[3] = tested on: H1975 (T790M); conditions: read-out: potency against T790M (measure not given); ref [20]; cited from earlier work
[4] = tested on: H1975 (L858R T790M) xenografts; assay: H1975 subcutaneous xenograft study; format: in vivo, BALB/c nude mouse; conditions: BEBT-109 30 and 60 mg/kg
[5] = tested on: EGFR wild-type cell lines (H460, Calu-6 and LOVO) and EGFR-deficient Ba/F3 cells; assay: Cell proliferation assay, summary over the panel; format: cell-based; conditions: read-out: mean IC50 values
[6] = Tolerability in xenograft studies; format: in vivo, BALB/c nude mouse; conditions: HCC827, PC-9 and exon 20 insertion xenograft models
[7] = tested on: HCC827 (Del19) xenografts; assay: HCC827 subcutaneous xenograft study; format: in vivo, BALB/c nude mouse; conditions: BEBT-109 60 mg/kg, osimertinib 25 mg/kg (MTD doses)
Method in brief: (§1)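 Female BALB/c nude mice, 7–8 weeks old, inoculated subcutaneously in the right armpit with 2–5 × 10⁶ cells/ml in 0.1 ml PBS (PC-9 in 50% matrigel). Randomised at n = 8 per group; oral test compound started at 200–300 mm³. Tumors measured by caliper, with V = length × width²/2; survival followed after treatment.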

[8] = tested on: EGFR A767_V769dupASV-driven Ba/F3 tumor model; assay: Ba/F3 EGFR A767_V769dupASV xenograft study; format: in vivo, BALB/c nude mouse; conditions: BEBT-109 40 mg/kg bid, osimertinib 20 mg/kg qd (MTD doses), 14 days, n = 8
[9] = tested on: H1975 (L858R T790M); assay: Cell proliferation assay; format: cell-based; conditions: Homo sapiens, NCI-H1975, 72 h
[10] = tested on: PC-9 (Del19) xenografts; assay: PC-9 subcutaneous xenograft study; format: in vivo, BALB/c nude mouse; conditions: BEBT-109 60 mg/kg, osimertinib 25 mg/kg (MTD doses)
Method in brief: as §1

[11] = tested on: H1975 cells; assay: Cell cycle analysis; format: cell-based, human; conditions: 1 nmol/L, 24 h
Method in brief: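 H1975 cells plated at 2 × 10⁵ per well and allowed to adhere, then exposed to 1 nmol/L test compound for 24 h. Cells fixed in 75% ethanol at −20 °C overnight, washed in PBS, and stained with DNA staining solution for 30 min at room temperature in the dark. DNA content analysed immediately by flow cytometry; n = 3.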

Structure (SMILES) | IC50 [1] | IC50 [2] | IC50 [3] | host mice survival post treatment ([4]; osimertinib 25 mg/kg) | tumor regression ([4]; osimertinib 25 mg/kg (MTD), daily, four weeks) | IC50 [5] | body weight [6] | tumor regression [7] | tumor growth [8] | IC50 [9] | tumor regression [10] | effect on cell-cycle progression [11]
C=CC(=O)Nc1cc(Nc2nccc(-c3c[nH]c4ccccc34)n2)c(OC)cc1N(C)CCN(C)C [AZ5104] | 2 nM | 33 nM | 2 nM |  |  |  |  |  |  |  |  | 
C=CC(=O)Nc1cc(Nc2nccc(-c3cn(C)c4ccccc34)n2)c(OC)cc1N(C)CCN(C)C [Osimertinib] |  |  |  | > 30 days | complete H1975 tumor regression | > 1000 nM | Neither drug caused significant body weight loss | complete tumor regression | sustained tumor regression was not observed | 3.9 nM | complete tumor regression | did not change the cell cycle profile
